From ChEMBL document CHEMBL3045866, “A novel family of insect-selective peptide neurotoxins targeting insect large-conductance calcium-activated K+ channels isolated from the venom of the theraphosid spider Eucratoscelus constrictus” (Mol Pharmacol, 2011)
The source made the active and inactive calls. Bridge positions count the residues as written; N and C are the ends. Peptide text beside a SMILES is read from it.

Columns and labels:
Gryllus bimaculatus [1] = experiment: Neurotoxicity against third-instar nymph stage of Gryllus bimaculatus (cricket) assessed as mortality at 1.1 nmol/g measured at 15 min; format: functional, organism-based
Gryllus bimaculatus [2] = experiment: Neurotoxicity against third-instar nymph stage of Gryllus bimaculatus (cricket) assessed as paralysis at 1.1 nmol/g measured within 5 min; format: functional, organism-based
[3] = target: Voltage-dependent calcium channel alpha-1 subunit (Blattella germanica) (UniProt O18323); experiment: (§1) Inhibition of voltage-gated calcium channel Cav-mediated late-sustained current in Periplaneta americana (American cockroach) DUM neurons assessed as measured at holding potential -80 mV depolarized to +40 mV after 10 min by whole cell patch clamp assay in presence of CdCl2
Method in brief: (§2)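 BK(Ca) current in DUM neurons with 5 mM 4-AP in the bath. Toxin perfused for 10 min or to equilibrium; then 1 mM CdCl2 plus 30 nM ChTx added, and the residual current subtracted. 100-ms steps from Vh -80 mV to +30 mV, or to +40 mV in 10-mV increments for I–V. Peak (fast-transient) and 100-ms (late) amplitudes measured. IC50 from logistic fit; n = 3–6.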

[4] = Inhibition of transient A type potassium channel IK(A) in Periplaneta americana (American cockroach) DUM neurons assessed as effect on voltage-dependent activation at 330 nM measured at holding potential -90 mV depolarized to +40 mV with 100 ms increments after 10 min by whole cell patch clamp …
Mus musculus [5] = experiment: Neurotoxicity against Mus musculus C57BL/6 (mouse) assessed as effect on behaviour at 500 pmol, icv; format: toxicity, organism-based; settings: in vivo, icv_or_intrathecal
Method in brief: (§3)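 Female C57BL/6 mice (~20 g) lightly anesthetized with diethylether. 5 µl of sample in BSA solution injected into the left cerebral ventricle. Posture, behavior and neurotoxic signs observed; n = 2.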

[6] = target: Voltage-dependent calcium channel alpha-1 subunit (Blattella germanica) (UniProt O18323); experiment: as §1, with “assessed as effect on voltage-dependent activation at 6 nM measured at” for “assessed as measured at”, “-80 mV in 10 mV increments depolarized to” for “-80 mV depolarized to”; method in brief: as §2
[7] = target: Voltage-gated sodium channel Nav1 alpha subunit (Periplaneta americana) (UniProt D0E0C1); experiment: Inhibition of Nav channel in Periplaneta americana (American cockroach) DUM neurons assessed as effect on voltage-dependent activation at 330 nM measured at holding potential -90 mV depolarised to +70 mV with 10 mV increments for 10 min by whole cell patch clamp assay
Method in brief: (§4)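 Whole-cell voltage clamp of TTX-sensitive Na+ current in DUM neurons isolated from adult cockroaches and kept no longer than 24 h at 30°C. Bath (mM): NaCl 80, CsCl 5, CaCl2 1.8, TEA-Cl 50, 4-AP 5, HEPES 10, NiCl2 0.1, CdCl2 1, pH 7.4. Vh -90 mV; test pulse to -10 mV, or steps to +70 mV in 10-mV increments at 0.1 Hz. P-P/4 leak subtraction; 20–23°C.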

[8] = Inhibition of delayed rectifier potassium channel IK(DR) in Periplaneta americana (American cockroach) DUM neurons assessed as effect on voltage-dependent activation at 330 nM measured at holding potential -90 mV depolarized to +40 mV with 100 ms increments after 10 min by whole cell voltage clamp …
[9] = target: Voltage-dependent calcium channel alpha-1 subunit (Blattella germanica) (UniProt O18323); experiment: Inhibition of high voltage activated Cav channel in Periplaneta americana (American cockroach) DUM neurons assessed as effect on voltage-dependent activation at 330 nM measured at holding potential -90 mV depolarized to +70 mV with 10 mV increments after 10 min by whole cell patch clamp assay
Method in brief: (§5)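 Ba2+ currents through M-LVA and HVA Cav channels recorded by whole-cell clamp in cockroach DUM neurons at 20–23°C. Toxin applied for 10 min via a perfusion needle. Peak IBa measured relative to control. For activation, steps from Vh -90 mV to +70 mV in 10-mV increments at 0.1 Hz. P-P/4 leak subtraction; n = 3.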

[10] = Inhibition of transient A type potassium channel IK(A) in Periplaneta americana (American cockroach) DUM neurons at 330 nM measured at holding potential -90 mV depolarized to +30 mV after 10 min by whole cell patch clamp assay in presence of CdCl2 and ChTx
[11] = target: Voltage-dependent calcium channel alpha-1 subunit (Blattella germanica) (UniProt O18323); experiment: Inhibition of mid-low voltage activated Cav channel in Periplaneta americana (American cockroach) DUM neurons assessed as effect on voltage-dependent activation at 330 nM measured at holding potential -90 mV depolarized to +70 mV with 10 mV increments after 10 min by whole cell patch clamp assay; method in brief: as §5
[12] = target: Voltage-dependent calcium channel alpha-1 subunit (Blattella germanica) (UniProt O18323); experiment: (§6) Inhibition of voltage-gated calcium channel Cav-mediated fast-transient current in Periplaneta americana (American cockroach) DUM neurons assessed as effect on voltage-dependent activation at 6 nM measured at holding potential -80 mV in 10 mV increments depolarized to +40 mV after 10 min by whole cell patch clamp assay in presence of CdCl2; method in brief: as §2
[13] = Reversible inhibition of Potassium channel Kv in Periplaneta americana (American cockroach) DUM neurons at 330 nM measured at holding potential -90 mV depolarized to +30 mV after 10 min by whole cell patch clamp assay relative to control
Mus musculus [14] = experiment: Neurotoxicity against Mus musculus C57BL/6 (mouse) assessed as effect on posture at 500 pmol, icv; format: toxicity, organism-based; settings: in vivo, icv_or_intrathecal; method in brief: as §3
[15] = target: Voltage-dependent calcium channel alpha-1 subunit (Blattella germanica) (UniProt O18323); experiment: Inhibition of voltage-gated calcium channel Cav-mediated fast-transient current in Periplaneta americana (American cockroach) DUM neurons assessed as measured at holding potential -80 mV depolarized to +40 mV after 10 min by whole cell patch clamp assay in presence of CdCl2; method in brief: as §2
[16] = Inhibition of delayed rectifier potassium channel IK(DR) in Periplaneta americana (American cockroach) DUM neurons at 330 nM measured at holding potential -90 mV depolarized to +30 mV after 10 min by whole cell voltage clamp assay in presence of CdCl2 and ChTx relative to control
[17] = target: Voltage-gated sodium channel Nav1 alpha subunit (Periplaneta americana) (UniProt D0E0C1); experiment: Inhibition of Nav channel in Periplaneta americana (American cockroach) DUM neurons assessed as remaining activity at 330 nM measured at holding potential -90 mV depolarized to -10 mV after 10 min by whole cell patch clamp assay relative to control; method in brief: as §4
[18] = target: Voltage-dependent calcium channel alpha-1 subunit (Blattella germanica) (UniProt O18323); experiment: as §6, with “25” for “6”; method in brief: as §2
[19] = target: Voltage-dependent calcium channel alpha-1 subunit (Blattella germanica) (UniProt O18323); experiment: as §6, with “late-sustained” for “fast-transient”, “25” for “6”
[20] = target: Voltage-dependent calcium channel alpha-1 subunit (Blattella germanica) (UniProt O18323); experiment: Inhibition of high voltage activated Cav channel in Periplaneta americana (American cockroach) DUM neurons assessed as reduction in barium current at 330 nM measured at holding potential -90 mV depolarized to +30 mV after 10 min by whole cell patch clamp assay relative to control; method in brief: as §5
[21] = target: Voltage-dependent calcium channel alpha-1 subunit (Blattella germanica) (UniProt O18323); experiment: Inhibition of mid-low voltage activated Cav channel in Periplaneta americana (American cockroach) DUM neurons assessed as reduction in barium current at 330 nM measured at holding potential -90 mV depolarized to -20 mV after 10 min by whole cell patch clamp assay relative to control; method in brief: as §5

Chain of Voltage-dependent calcium channel alpha-1 subunit (Blattella germanica) (O18323 as listed by the source): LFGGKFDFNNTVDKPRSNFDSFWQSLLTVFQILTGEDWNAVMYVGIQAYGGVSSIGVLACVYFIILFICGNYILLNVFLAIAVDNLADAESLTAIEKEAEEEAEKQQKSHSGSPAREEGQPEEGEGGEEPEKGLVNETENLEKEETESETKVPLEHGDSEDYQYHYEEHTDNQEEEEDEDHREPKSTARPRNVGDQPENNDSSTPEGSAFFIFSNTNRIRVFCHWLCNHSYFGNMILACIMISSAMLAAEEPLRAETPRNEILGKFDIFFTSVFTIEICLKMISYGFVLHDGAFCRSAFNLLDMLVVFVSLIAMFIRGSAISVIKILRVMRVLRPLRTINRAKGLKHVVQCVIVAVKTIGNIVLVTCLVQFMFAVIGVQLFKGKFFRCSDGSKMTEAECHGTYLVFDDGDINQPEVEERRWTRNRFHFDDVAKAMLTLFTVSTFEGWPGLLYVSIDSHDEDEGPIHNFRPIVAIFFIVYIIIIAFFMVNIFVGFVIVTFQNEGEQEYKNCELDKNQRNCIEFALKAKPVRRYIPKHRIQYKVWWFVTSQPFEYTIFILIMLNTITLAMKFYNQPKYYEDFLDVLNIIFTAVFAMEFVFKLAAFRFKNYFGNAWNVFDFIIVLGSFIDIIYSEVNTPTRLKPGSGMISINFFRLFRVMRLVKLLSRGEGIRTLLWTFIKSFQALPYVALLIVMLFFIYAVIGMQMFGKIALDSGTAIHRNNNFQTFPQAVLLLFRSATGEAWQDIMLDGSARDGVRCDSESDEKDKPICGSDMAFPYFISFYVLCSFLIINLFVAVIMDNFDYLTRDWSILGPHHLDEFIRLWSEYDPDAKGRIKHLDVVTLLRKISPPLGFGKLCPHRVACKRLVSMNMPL
Chain of Voltage-gated sodium channel Nav1 alpha subunit (Periplaneta americana) (D0E0C1 as listed by the source): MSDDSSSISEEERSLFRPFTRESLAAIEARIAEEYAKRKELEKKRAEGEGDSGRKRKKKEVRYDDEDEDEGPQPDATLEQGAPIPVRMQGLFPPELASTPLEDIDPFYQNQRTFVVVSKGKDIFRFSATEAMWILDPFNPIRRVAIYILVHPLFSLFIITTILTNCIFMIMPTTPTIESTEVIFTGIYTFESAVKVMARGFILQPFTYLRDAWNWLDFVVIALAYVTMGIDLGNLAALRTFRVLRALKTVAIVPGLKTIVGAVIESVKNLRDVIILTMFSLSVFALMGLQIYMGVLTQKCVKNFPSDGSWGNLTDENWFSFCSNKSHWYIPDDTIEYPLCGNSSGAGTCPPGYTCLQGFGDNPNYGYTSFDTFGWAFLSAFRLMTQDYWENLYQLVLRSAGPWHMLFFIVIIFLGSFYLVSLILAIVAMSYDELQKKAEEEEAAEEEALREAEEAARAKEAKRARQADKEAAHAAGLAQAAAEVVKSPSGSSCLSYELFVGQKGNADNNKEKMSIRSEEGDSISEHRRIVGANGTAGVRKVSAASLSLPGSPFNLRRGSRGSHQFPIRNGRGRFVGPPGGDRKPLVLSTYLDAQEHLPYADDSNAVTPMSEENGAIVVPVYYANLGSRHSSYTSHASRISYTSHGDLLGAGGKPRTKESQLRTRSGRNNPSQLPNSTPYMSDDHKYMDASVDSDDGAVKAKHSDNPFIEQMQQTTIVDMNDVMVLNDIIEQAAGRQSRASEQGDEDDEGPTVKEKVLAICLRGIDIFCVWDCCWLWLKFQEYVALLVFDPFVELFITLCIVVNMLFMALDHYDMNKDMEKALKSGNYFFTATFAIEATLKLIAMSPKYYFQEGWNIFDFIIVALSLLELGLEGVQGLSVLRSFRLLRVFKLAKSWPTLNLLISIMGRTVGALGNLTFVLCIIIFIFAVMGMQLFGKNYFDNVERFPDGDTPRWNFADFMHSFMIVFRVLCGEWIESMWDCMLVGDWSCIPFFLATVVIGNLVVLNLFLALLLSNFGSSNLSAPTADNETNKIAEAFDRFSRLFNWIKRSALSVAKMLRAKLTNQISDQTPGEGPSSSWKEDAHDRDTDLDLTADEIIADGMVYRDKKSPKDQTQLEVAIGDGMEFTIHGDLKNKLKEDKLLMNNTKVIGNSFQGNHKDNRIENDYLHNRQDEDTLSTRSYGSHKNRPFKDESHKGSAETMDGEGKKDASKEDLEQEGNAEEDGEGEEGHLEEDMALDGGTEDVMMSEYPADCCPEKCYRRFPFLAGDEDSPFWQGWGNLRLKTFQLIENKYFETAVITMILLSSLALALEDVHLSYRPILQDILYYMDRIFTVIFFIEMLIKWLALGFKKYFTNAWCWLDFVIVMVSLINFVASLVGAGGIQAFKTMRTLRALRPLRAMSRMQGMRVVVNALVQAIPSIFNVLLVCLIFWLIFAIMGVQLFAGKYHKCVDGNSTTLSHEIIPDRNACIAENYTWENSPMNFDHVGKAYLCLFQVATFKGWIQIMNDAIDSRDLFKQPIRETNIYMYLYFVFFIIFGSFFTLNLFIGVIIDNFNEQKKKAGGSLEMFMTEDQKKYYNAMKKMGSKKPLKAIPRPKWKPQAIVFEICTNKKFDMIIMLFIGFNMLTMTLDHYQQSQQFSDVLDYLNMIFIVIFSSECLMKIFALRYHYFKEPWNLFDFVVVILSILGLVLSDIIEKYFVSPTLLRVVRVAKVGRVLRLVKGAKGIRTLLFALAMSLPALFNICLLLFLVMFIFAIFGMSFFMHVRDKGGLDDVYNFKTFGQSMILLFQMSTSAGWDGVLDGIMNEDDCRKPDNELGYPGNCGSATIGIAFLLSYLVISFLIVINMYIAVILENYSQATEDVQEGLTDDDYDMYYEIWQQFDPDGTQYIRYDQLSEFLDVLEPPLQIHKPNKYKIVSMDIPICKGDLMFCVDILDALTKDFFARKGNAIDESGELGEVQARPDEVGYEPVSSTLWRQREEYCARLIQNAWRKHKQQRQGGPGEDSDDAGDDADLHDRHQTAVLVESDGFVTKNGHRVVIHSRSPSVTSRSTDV

CSCC[C@@H]1NC(=O)[C@H](CC(=O)O)NC(=O)[C@H](CCC(=O)O)NC(=O)[C@@H]2CSSC[C@H](NC(=O)[C@@H](N)Cc3ccc(O)cc3)C(=O)N[C@@H](CCC(N)=O)C(=O)N[C@@H](CCCCN)C(=O)N[C@@H](Cc3ccccc3)C(=O)N[C@@H](CC(C)C)C(=O)N[C@@H](Cc3c[nH]c4ccccc34)C(=O)N[C@@H]([C@@H](C)O)C(=O)N[C@H]3CSSC[C@H](NC(=O)[C@H](C(C)C)NC1=O)C(=O)N[C@@H](CCC(=O)O)C(=O)N[C@@H](CC(C)C)C(=O)N[C@@H](Cc1c[nH]c4ccccc14)C(=O)N[C@H](C(=O)N[C@@H](CCCCN)C(=O)N[C@@H](CC(C)C)C(=O)N[C@@H](CCC(=O)O)C(=O)N[C@@H](CCCCN)C(=O)O)CSSC[C@H](NC(=O)[C@H](CCCCN)NC(=O)[C@H](CCCNC(=N)N)NC(=O)[C@H](CCC(=O)O)NC(=O)[C@H]([C@@H](C)O)NC(=O)[C@H](CC(=O)O)NC3=O)C(=O)N2 (H-YCQKFLWTCDTERKCCEDMVCELWCKLEK-OH; disulfide 2-16, 9-21, 15-25)
active: Activity (Gryllus bimaculatus [1]) | Activity (Gryllus bimaculatus [2]) | inhibition [3] Dose-dependent effect | inhibition [10] | inhibition [13] | inhibition [15] Dose-dependent effect
inactive: inhibition [4] | inhibition [6] | inhibition [7] | inhibition [8] | inhibition [9] | inhibition [11] | inhibition [12]
Non-toxic: Activity (Mus musculus [5]) | Activity (Mus musculus [14])
31%: inhibition [16]

CSCC[C@@H]1NC(=O)[C@H](CC(=O)O)NC(=O)[C@H](CCC(=O)O)NC(=O)[C@@H]2CSSC[C@H](NC(=O)[C@@H](N)Cc3ccc(O)cc3)C(=O)N[C@@H](CCC(N)=O)C(=O)N[C@@H](CCCCN)C(=O)N[C@@H](Cc3ccccc3)C(=O)N[C@@H](CC(C)C)C(=O)N[C@@H](Cc3c[nH]c4ccccc34)C(=O)N[C@@H]([C@@H](C)O)C(=O)N[C@H]3CSSC[C@H](NC(=O)[C@H](C(C)C)NC1=O)C(=O)N[C@@H](CCC(=O)O)C(=O)N[C@@H](CC(C)C)C(=O)N[C@@H](Cc1c[nH]c4ccccc14)C(=O)N[C@H](C(=O)N[C@@H](CCCCN)C(=O)N[C@@H](Cc1ccc(O)cc1)C(=O)N[C@@H](CCCCN)C(=O)N[C@@H](CCC(=O)O)C(=O)O)CSSC[C@H](NC(=O)[C@H](CCCCN)NC(=O)[C@H](CCCNC(=N)N)NC(=O)[C@H](CCC(=O)O)NC(=O)[C@H]([C@@H](C)O)NC(=O)[C@H](CC(=O)O)NC3=O)C(=O)N2 (H-YCQKFLWTCDTERKCCEDMVCELWCKYKE-OH; disulfide 2-16, 9-21, 15-25)
7%: inhibition [20]
92%: Activity [17]
Non-toxic: Activity (Mus musculus [5]) | Activity (Mus musculus [14])
active: Activity (Gryllus bimaculatus [1]) | Activity (Gryllus bimaculatus [2]) | inhibition [3] Dose-dependent effect | inhibition [13] | inhibition [15] Dose-dependent effect
10%: inhibition [21]
inactive: inhibition [4] | inhibition [7] | inhibition [8] | inhibition [9] | inhibition [10] | inhibition [11] | inhibition [18] | inhibition [19] | inhibition [16]
